Results: ChEMBL document CHEMBL1143066, “Characterization and optimization of selective, nonpeptidic inhibitors of cathepsin S with an unprecedented binding mode” (J Med Chem, 2007)

Assays:
Format in all cases: functional
[1] = substrate: CCCCc1ccc(-c2ccccc2OCC(=O)Nc2ccc3c(C)c(CC(=O)O)c(=O)oc3c2)c(F)c1F; assay: (§1) Activity of cathepsin S assessed as substrate cleavage efficiency
Summary of the method: (§2)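 Cathepsin S at 37 °C in pH 6.1 100 mM sodium phosphate, 100 mM NaCl, 1 mM DTT, 1 mM EDTA, 0.001% Tween-20. AMCA substrate added from DMSO at ≥6-fold below its K_M. Run in duplicate with and without enzyme. Fluorescence (ex 370/em 455 nm) read over up to 15 min. Slope gave V_max/K_M; k_cat/K_M used AMCA calibration and E-64c-titrated enzyme concentration.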

[2] = substrate: CCCc1ccc(-c2ccccc2OCC(=O)Nc2ccc3c(C)c(CC(=O)O)c(=O)oc3c2)c(F)c1F; assay: as §1; summary of the method: as §2
[3] = substrate: CCc1ccc(-c2ccccc2OCC(=O)Nc2ccc3c(C)c(CC(=O)O)c(=O)oc3c2)c(F)c1F; assay: as §1; summary of the method: as §2
[4] = substrate: COc1ccc(-c2ccccc2OCC(=O)Nc2ccc3c(C)c(CC(=O)O)c(=O)oc3c2)c(F)c1F; assay: as §1; summary of the method: as §2
[5] = substrate: Cc1c(CC(=O)O)c(=O)oc2cc(NC(=O)COc3ccccc3-c3ccc(CC(C)C)c(F)c3F)ccc12; assay: as §1; summary of the method: as §2
[6] = substrate: Cc1c(CC(=O)O)c(=O)oc2cc(NC(=O)COc3ccccc3-c3ccc(CC4CCCCC4)c(F)c3F)ccc12; assay: as §1; summary of the method: as §2
[7] = substrate: Cc1c(CC(=O)O)c(=O)oc2cc(NC(=O)COc3ccccc3-c3ccc(F)c(F)c3F)ccc12; assay: as §1; summary of the method: as §2

B1: Cathepsin S (Homo sapiens), P25774 (protein)
chain: MKRLVCVLLVCSSAVAQLHKDPTLDHHWHLWKKTYGKQYKEKNEEAVRRLIWEKNLKFVMLHNLEHSMGMHSYDLGMNHLGDMTSEEVMSLMSSLRVPSQWQRNITYKSNPNRILPDSVDWREKGCVTEVKYQGSCGACWAFSAVGALEAQLKLKTGKLVSLSAQNLVDCSTEKYGNKGCNGGFMTTAFQYIIDNKGIDSDASYPYKAMDQKCQYDSKYRAATCSKYTELPYGREDVLKEAVANKGPVSVGVDARHPSFFLYRSGVYYEPSCTQNVNHGVLVVGYGDLNGKEYWLVKNSWGHNFGEEGYIRMARNKGNHCGIASFPSYPEI
With B1 the kcat/Km [1] was 85000 M⁻¹ s⁻¹, the kcat/Km [2] was 145000 M⁻¹ s⁻¹ and the kcat/Km [3] was 25900 M⁻¹ s⁻¹. For the same protein, the kcat/Km [4] was 2700 M⁻¹ s⁻¹, the kcat/Km [5] was 288000 M⁻¹ s⁻¹ and the kcat/Km [6] was 15700 M⁻¹ s⁻¹. It also gave a kcat/Km [7] of 27000 M⁻¹ s⁻¹.
